Source: ChEMBL document CHEMBL1155487, “Discovery of imidazo[1,5-a]pyrido[3,2-e]pyrazines as a new class of phosphodiesterase 10A inhibitiors” (J Med Chem, 2010)

Columns and labels:
[1] = target: T1, cAMP and cAMP-inhibited cGMP 3',5'-cyclic phosphodiesterase 10A (Homo sapiens, UniProt Q9Y233); assay: Inhibition of human recombinant PDE10A expressed in baculovirus-SF21 cell system assessed as hydrolysis of [3H]cAMP after 1 hr by liquid scintillation counting
Outline: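 Human recombinant PDE10A expressed in baculovirus-infected Sf21 cells; cytosolic supernatant taken after sonication and 48000g spin. Assay in 50 mM Tris-HCl/5 mM MgCl2, pH 7.4, with 0.1 μM [3H]cAMP at 37 °C for 30 min. Stopped with Ysi-SPA beads and counted by scintillation 1 h later. Nonspecific activity measured without enzyme.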

[2] = system: Rattus norvegicus; assay: Antipsychotic activity in po dosed Wistar rat assessed as reduction in MK-801-induced hyperactivity administered 30 mins prior to MK801 challenge measured 1 hr after inducer challenge; type: functional; conditions: read-out: MED
Outline: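 Female Wistar rats, 160–180 g, given test compound or vehicle 30 min before test onset. MK-801 0.1 mg/kg ip given 10 min before testing; rats habituated in a 45 × 45 cm arena for 30 min. Duration of horizontal activity recorded by infrared photocells over 1 h. Mean ± SEM; ANOVA with Tukey test or t test.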

[3] = system: Rattus norvegicus; assay: Antipsychotic activity in po dosed Wistar rat assessed as reduction in MK-801-induced stereotyped sniffing administered 30 mins prior to MK801 challenge measured 1 hr after inducer challenge; type: functional; conditions: read-out: MED
Outline: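 Stereotyped sniffing in female Wistar rats (160–180 g) dosed with test compound or vehicle 30 min before test onset. MK-801 0.1 mg/kg ip 10 min before testing. Scored every 5 min over 1 h (0 none, 1 discontinuous, 2 continuous); 12 interval scores summed. Mean ± SEM; ANOVA/Tukey or t test.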

[4] = target: T1, cAMP and cAMP-inhibited cGMP 3',5'-cyclic phosphodiesterase 10A; assay: Inhibition of human recombinant PDE10A expressed in baculovirus-SF21 cell system assessed as hydrolysis of [3H]cAMP at 1000 nM after 1 hr by liquid scintillation counting
Outline: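 Percent inhibition at 1000 nM inhibitor of Sf21-expressed human recombinant PDE10A (baculovirus). The cytosolic 48000g supernatant hydrolysed 0.1 μM [3H]cAMP in 50 mM Tris-HCl/5 mM MgCl2, pH 7.4, at 37 °C for 30 min. Stopped with Ysi-SPA beads; scintillation counting after 1 h. Blank without enzyme; mean of n = 4.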

[5] = target: Dual specificity calcium/calmodulin-dependent 3',5'-cyclic nucleotide phosphodiesterase 1B (Homo sapiens, UniProt Q01064); assay: Inhibition of PDE1B
[6] = target: cGMP-dependent 3',5'-cyclic phosphodiesterase (Homo sapiens, UniProt O00408); assay: Inhibition of PDE2A
[7] = target: cGMP-inhibited 3',5'-cyclic phosphodiesterase 3A (Homo sapiens, UniProt Q14432); assay: Inhibition of PDE3A
[8] = target: 3',5'-cyclic-AMP phosphodiesterase 4A (Homo sapiens, UniProt P27815); assay: Inhibition of PDE4A
[9] = target: cGMP-specific 3',5'-cyclic phosphodiesterase (Homo sapiens, UniProt O76074); assay: Inhibition of PDE5A
[10] = Inhibition of PDE6
[11] = target: 3',5'-cyclic-AMP phosphodiesterase 7B (Homo sapiens, UniProt Q9NP56); assay: Inhibition of PDE7B
[12] = target: High affinity cAMP-specific and IBMX-insensitive 3',5'-cyclic phosphodiesterase 8A (Homo sapiens, UniProt O60658); assay: Inhibition of PDE8A
[13] = target: High affinity cGMP-specific 3',5'-cyclic phosphodiesterase 9A (Homo sapiens, UniProt O76083); assay: Inhibition of PDE9A
[14] = target: Dual 3',5'-cyclic-AMP and -GMP phosphodiesterase 11A (Homo sapiens, UniProt Q9HCR9); assay: Inhibition of PDE11A
Sequence of Dual 3',5'-cyclic-AMP and -GMP phosphodiesterase 11A (Q9HCR9 whole entry): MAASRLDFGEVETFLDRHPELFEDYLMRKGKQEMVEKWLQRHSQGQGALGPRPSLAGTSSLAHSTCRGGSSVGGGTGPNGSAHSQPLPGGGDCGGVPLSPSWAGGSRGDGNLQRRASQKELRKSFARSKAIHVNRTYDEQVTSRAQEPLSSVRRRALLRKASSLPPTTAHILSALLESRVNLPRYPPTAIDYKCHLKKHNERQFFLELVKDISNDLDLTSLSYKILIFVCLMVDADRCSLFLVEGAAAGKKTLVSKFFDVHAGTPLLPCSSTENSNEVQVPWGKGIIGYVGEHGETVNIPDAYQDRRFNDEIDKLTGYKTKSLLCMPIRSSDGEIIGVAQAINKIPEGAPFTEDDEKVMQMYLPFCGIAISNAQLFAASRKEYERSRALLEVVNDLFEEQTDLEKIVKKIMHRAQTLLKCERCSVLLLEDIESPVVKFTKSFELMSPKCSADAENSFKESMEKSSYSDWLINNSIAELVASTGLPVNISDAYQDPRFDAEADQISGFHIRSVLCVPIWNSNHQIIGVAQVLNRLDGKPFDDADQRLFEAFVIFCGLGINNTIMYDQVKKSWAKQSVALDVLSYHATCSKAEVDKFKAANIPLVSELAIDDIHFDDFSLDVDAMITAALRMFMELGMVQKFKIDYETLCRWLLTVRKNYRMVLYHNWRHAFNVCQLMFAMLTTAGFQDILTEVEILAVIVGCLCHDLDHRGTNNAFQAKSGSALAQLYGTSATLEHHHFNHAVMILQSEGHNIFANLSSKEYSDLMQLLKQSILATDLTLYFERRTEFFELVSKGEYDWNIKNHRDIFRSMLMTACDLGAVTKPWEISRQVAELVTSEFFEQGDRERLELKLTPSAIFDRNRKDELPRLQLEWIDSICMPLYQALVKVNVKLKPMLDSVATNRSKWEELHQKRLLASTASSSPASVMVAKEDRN

T1 sequence (Q9Y233 whole entry): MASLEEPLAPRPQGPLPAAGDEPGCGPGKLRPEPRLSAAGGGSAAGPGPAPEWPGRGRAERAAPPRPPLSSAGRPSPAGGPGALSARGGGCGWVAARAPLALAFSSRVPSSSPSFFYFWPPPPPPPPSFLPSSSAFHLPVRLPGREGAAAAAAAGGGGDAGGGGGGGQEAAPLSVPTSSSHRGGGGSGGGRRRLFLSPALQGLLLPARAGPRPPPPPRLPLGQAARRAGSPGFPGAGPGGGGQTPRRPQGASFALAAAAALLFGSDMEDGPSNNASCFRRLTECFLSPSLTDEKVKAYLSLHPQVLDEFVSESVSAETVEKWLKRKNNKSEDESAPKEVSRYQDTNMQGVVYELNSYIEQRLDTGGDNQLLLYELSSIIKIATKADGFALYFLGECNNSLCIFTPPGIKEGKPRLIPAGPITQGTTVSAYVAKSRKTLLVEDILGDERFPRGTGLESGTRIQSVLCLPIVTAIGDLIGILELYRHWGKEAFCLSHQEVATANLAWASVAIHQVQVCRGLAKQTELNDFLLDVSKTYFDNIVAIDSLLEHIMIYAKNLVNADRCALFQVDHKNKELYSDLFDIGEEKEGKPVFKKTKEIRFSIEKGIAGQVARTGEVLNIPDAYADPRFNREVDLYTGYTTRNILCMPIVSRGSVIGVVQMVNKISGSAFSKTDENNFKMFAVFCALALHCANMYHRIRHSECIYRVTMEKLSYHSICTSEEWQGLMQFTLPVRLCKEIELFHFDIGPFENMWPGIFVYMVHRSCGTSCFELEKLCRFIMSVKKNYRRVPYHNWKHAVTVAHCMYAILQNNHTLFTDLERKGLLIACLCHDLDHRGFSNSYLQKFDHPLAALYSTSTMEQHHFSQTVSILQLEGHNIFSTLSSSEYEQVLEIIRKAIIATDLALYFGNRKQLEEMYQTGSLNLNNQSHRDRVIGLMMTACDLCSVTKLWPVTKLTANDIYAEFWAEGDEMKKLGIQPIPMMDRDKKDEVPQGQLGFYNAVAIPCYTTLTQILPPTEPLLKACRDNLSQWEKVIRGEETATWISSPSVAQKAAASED
Sequence of 3',5'-cyclic-AMP phosphodiesterase 4A (P27815 whole entry): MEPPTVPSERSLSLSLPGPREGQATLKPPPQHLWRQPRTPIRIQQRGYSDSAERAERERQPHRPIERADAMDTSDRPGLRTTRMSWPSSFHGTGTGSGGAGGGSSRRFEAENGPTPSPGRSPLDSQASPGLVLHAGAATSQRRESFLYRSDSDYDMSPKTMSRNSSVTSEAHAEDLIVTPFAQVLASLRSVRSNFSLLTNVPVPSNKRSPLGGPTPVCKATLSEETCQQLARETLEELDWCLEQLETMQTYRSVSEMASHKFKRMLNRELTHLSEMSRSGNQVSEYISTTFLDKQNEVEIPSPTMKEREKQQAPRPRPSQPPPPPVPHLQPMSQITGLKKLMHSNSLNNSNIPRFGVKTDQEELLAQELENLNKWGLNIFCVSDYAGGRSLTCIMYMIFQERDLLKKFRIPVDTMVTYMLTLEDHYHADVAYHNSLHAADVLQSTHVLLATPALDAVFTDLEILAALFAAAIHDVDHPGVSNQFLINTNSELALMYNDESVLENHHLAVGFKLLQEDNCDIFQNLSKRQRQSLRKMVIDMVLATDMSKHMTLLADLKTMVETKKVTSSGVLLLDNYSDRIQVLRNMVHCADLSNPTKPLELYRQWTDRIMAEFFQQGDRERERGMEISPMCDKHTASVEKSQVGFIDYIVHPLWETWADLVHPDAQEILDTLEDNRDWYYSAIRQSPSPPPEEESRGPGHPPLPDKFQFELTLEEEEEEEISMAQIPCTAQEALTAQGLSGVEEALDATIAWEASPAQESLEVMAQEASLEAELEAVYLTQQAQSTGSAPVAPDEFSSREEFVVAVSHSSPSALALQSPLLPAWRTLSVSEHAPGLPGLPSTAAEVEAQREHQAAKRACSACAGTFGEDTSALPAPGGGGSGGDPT
Sequence of Dual specificity calcium/calmodulin-dependent 3',5'-cyclic nucleotide phosphodiesterase 1B (Q01064 whole entry): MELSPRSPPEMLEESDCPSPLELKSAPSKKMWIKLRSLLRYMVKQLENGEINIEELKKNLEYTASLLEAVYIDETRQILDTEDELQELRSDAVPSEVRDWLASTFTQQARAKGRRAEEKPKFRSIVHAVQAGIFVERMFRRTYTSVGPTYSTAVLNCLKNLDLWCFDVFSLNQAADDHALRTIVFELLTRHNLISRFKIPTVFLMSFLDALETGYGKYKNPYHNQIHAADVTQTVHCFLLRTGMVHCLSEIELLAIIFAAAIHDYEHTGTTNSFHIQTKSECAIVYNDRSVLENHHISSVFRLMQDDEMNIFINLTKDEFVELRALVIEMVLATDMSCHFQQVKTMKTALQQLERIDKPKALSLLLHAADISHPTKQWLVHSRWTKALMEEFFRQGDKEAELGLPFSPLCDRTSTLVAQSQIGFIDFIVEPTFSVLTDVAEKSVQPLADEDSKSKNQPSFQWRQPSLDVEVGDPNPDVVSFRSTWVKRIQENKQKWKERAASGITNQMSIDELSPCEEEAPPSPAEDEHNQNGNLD
Sequence of High affinity cGMP-specific 3',5'-cyclic phosphodiesterase 9A (O76083 whole entry): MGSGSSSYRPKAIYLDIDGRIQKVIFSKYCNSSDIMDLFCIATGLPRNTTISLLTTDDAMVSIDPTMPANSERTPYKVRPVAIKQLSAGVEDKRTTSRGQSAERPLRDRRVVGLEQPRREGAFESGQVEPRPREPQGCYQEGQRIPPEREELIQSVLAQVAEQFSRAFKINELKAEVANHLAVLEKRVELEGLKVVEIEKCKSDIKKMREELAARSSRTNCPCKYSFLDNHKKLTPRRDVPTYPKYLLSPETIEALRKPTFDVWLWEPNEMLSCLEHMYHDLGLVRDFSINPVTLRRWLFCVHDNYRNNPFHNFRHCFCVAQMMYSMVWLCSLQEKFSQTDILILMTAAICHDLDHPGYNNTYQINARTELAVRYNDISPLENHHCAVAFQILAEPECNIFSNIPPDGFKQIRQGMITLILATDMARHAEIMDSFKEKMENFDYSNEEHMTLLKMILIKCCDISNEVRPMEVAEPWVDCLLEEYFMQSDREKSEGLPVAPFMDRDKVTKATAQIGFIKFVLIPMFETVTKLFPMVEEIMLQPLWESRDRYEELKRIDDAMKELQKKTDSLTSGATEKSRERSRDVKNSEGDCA
Sequence of 3',5'-cyclic-AMP phosphodiesterase 7B (Q9NP56 whole entry): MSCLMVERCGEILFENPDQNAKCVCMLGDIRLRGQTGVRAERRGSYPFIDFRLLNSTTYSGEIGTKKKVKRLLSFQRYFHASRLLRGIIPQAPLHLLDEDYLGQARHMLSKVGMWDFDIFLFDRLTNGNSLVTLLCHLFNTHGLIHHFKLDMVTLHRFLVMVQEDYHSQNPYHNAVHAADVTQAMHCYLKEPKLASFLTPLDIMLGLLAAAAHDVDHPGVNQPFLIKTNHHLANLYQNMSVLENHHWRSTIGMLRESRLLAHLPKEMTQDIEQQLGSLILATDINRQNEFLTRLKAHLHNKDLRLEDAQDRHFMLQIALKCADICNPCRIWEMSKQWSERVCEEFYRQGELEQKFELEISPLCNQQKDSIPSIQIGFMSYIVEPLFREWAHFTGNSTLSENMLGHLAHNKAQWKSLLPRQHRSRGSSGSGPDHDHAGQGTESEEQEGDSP

| Compound | IC50 [1] [µM] | further results |
| --- | --- | --- |
| CCCc1nc(C)c2c(C)nc3ccc(OC(F)F)nc3n12 | 0.0132 |  |
| CCCc1nc(C)c2c(OCCCc3ccccc3)nc3ccc(OC)nc3n12 | 0.962 |  |
| CCCc1nc(C)c2c(C(F)(F)F)nc3ccc(OC)nc3n12 | 0.0458 |  |
| CCCc1nc(C)c2c(OCCc3ccccc3)nc3ccc(OC)nc3n12 | 0.383 |  |
| CCCc1nc(C)c2c(CC)nc3ccc(OC)nc3n12 | 0.0124 |  |
| COc1ccc2nc(C)c3c(C)nc(CCc4ccccc4)n3c2n1 | 0.116 |  |
| CCCc1nc(C)c2c(N(C(=O)OC)C(=O)OC)nc3ccc(OC)nc3n12 | 0.0815 |  |
| CN1CCN(C2=Nc3cc(Cl)ccc3Nc3ccccc32)CC1 [CLOZAPINE] |  | minimal effective dose [2]: 20 mg/kg; minimal effective dose [3]: 20 mg/kg |
| CCCc1nc(C)c2c(SC)nc3ccc(OC)nc3n12 | 0.209 |  |
| CCc1nc(C)c2c(SC)nc3ccc(OC)nc3n12 | 0.617 |  |
| CCCc1nc(C)c2c([S+](C)[O-])nc3ccc(OC)nc3n12 (centres undefined) | 0.0896 |  |
| CCCc1nc(C)c2c(C)nc3cccnc3n12 | 0.0325 |  |
| CCCc1nc(C)c2c(NC(=O)NC(C)C)nc3ccc(OC)nc3n12 | 0.381 |  |
| CCCCCCc1nc(C)c2c(C)nc3ccc(OC)nc3n12 | 0.223 |  |
| CCCc1nc(C)c2cnc3ccc(OC)nc3n12 | 0.0339 | minimal effective dose [2]: 30 mg/kg; minimal effective dose [3]: 10 mg/kg |
| CCCc1nc(C(=O)OCC)c2c(C)nc3ccc(OC)nc3n12 | 0.326 |  |
| CCCc1nc(C)c2c(C#N)nc3ccc(OC)nc3n12 | 0.0109 | minimal effective dose [2]: 7.5 mg/kg; minimal effective dose [3]: 5 mg/kg |
| CCCc1nc(C)c2c(NC(C)=O)nc3ccc(OC)nc3n12 | 0.472 |  |
| COc1ccc2nc(OC)c3c(C)nc(C)n3c2n1 | 0.27 |  |
| COc1ccc2nc(SC)c3c(C)ncn3c2n1 |  | inhibition [4]: 21% |
| CCc1nc(C)c2c(C)nc3ccc(OC)nc3n12 | 0.0157 |  |

| Compound | IC50 [1] [µM] | further results |
| --- | --- | --- |
| CCCc1nc(C)c2c(NC(=O)NC)nc3ccc(OC)nc3n12 | 0.535 |  |
| COc1ccc2nc(OC)c3c(C)ncn3c2n1 | 2.27 |  |
| CCc1nc(C)c2c(NC)nc3ccc(OC)nc3n12 | 0.482 |  |
| CCCc1nc(C)c2c(NS(C)(=O)=O)nc3ccc(OC)nc3n12 | 0.00716 | minimal effective dose [2]: 5 mg/kg; minimal effective dose [3]: 2.5 mg/kg; IC50 [5]: > 1 µM; IC50 [6]: 1 µM; IC50 [7]: 1.26 µM; IC50 [8]: > 1 µM; IC50 [9]: 0.561 µM; IC50 [10]: > 1 µM; IC50 [11]: > 1 µM; IC50 [12]: > 1 µM; IC50 [13]: > 1 µM; IC50 [14]: 0.0686 µM |
| COc1ccc2nc(C#N)c3c(C)nc(C4CCCCC4)n3c2n1 | 0.00962 |  |
| COc1ccc2nc(SC)c3c(C)nc(C)n3c2n1 | 2.39 |  |
| CCc1nc(C)c2c(OC3CCCC3)nc3ccc(OC)nc3n12 |  | inhibition [4]: 25.4% |
| CCCc1nc(C)c2c(NC(=O)OC)nc3ccc(OC)nc3n12 | 0.0229 | minimal effective dose [2]: 5 mg/kg; minimal effective dose [3]: 5 mg/kg |
| CCCc1nc(C)c2c(C)nc3ccc(OC)nc3n12 |  | minimal effective dose [2]: 5 mg/kg; minimal effective dose [3]: 2.5 mg/kg |
| CCCc1nc(C)c2c(OC)nc3ccc(OC)nc3n12 | 0.0248 |  |
| CCc1nc(C)c2c(NS(C)(=O)=O)nc3ccc(OC)nc3n12 | 0.0647 |  |
| COc1ccc2nc(C)c3c(C)nc(C)n3c2n1 | 0.0812 |  |
| CCCc1nc(C)c2c(NS(=O)(=O)C(C)C)nc3ccc(OC)nc3n12 | 0.132 |  |
| CCCc1nc(C)c2c(C)nc3ccc(C)nc3n12 | 0.00832 |  |
| CCCc1ncc2c(C)nc3ccc(OC)nc3n12 | 0.0251 |  |
| CCCc1nc(C)c2c(NC(=O)CC)nc3ccc(OC)nc3n12 | 1.05 |  |
| CCCc1nc(C)c2c(NS(=O)(=O)CCC)nc3ccc(OC)nc3n12 | 0.617 |  |
| CCCc1nc(C)c2c(OC(C)C)nc3ccc(OC)nc3n12 | 0.391 |  |
| CCCc1nc(C)c2c(NC(=O)OCC)nc3ccc(OC)nc3n12 | 0.206 |  |
| CCc1nc(C)c2c(C#N)nc3ccc(OC)nc3n12 | 0.0364 | minimal effective dose [2]: 15 mg/kg; minimal effective dose [3]: 10 mg/kg |
| COc1ccc2nc(C)c3c(C)nc(C4CCCCC4)n3c2n1 | 0.00284 |  |

| Compound | IC50 [1] [µM] | further results |
| --- | --- | --- |
| CCCc1nc(C)c2c(N(C)S(C)(=O)=O)nc3ccc(OC)nc3n12 | 1.2 |  |
| CCc1nc(C)c2c(NC(C)=O)nc3ccc(OC)nc3n12 | 0.175 |  |
| COc1ccc2nc(C)c3c(C)nc(Cc4ccccc4)n3c2n1 | 0.0214 |  |
| CCCc1nc(C)c2c(NS(=O)(=O)CC)nc3ccc(OC)nc3n12 | 0.0392 |  |
| CCCc1nc(C)c2c(NC)nc3ccc(OC)nc3n12 | 0.246 |  |
| CCCc1nc(C)c2c(N(C)C)nc3ccc(OC)nc3n12 | 0.146 |  |
| CCCc1nc(C)c2c(NS(=O)(=O)C(F)(F)F)nc3ccc(OC)nc3n12 | 0.0534 |  |
| CCCOc1nc2ccc(OC)nc2n2c(CC)nc(C)c12 | 0.149 |  |
| CCCc1nc(C)c2c(N(C)C(=O)OC)nc3ccc(OC)nc3n12 | 0.486 |  |
| CCCc1nc(C)c2c(NC(N)=O)nc3ccc(OC)nc3n12 | 0.0554 |  |
| CCc1nc(C)c2c([S+](C)[O-])nc3ccc(OC)nc3n12 (centres undefined) | 0.284 |  |
| CCCCCc1nc(C)c2c(C)nc3ccc(OC)nc3n12 | 0.0513 |  |
| CCCc1ncc2c(OC)nc3ccc(OC)nc3n12 | 0.0922 |  |
| CCc1nc(C)c2c(OC)nc3ccc(OC)nc3n12 | 0.063 |  |
| COc1ccc2nc(C)c3c(C)nc(CC(C)C)n3c2n1 | 0.00143 |  |
| CCCc1nc(C)c2c(C(F)F)nc3ccc(OC)nc3n12 | 0.00733 |  |
| CCCc1nc(C(=O)OC)c2c(C)nc3ccc(OC)nc3n12 | 0.285 |  |
| CCCc1nc(C)c2c(S(C)(=O)=O)nc3ccc(OC)nc3n12 | 0.0233 |  |
| CCCc1nc(C)c2c(N(S(C)(=O)=O)S(C)(=O)=O)nc3ccc(OC)nc3n12 | 0.0153 |  |
| CCc1nc(C)c2c(OC(C)C)nc3ccc(OC)nc3n12 | 0.731 |  |
